Results: ChEMBL document CHEMBL1122625, “Synthesis and antiviral/antitumor activities of certain 3-deazaguanine nucleosides and nucleotides” (J Med Chem, 1984)
pIC50: −log10 of the molar value. Activity calls are given as the source filed them. The rule behind the calls is not given here.

What was measured:
P388 [1] = experiment: In vitro antitumor activity in the culture media (that produced 50% inhibition of the P388 leukemia cell growth as compared to the untreated cells); Inhibition at 10E-4; format: functional, Mus musculus
[2] = tested on: Vesicular stomatitis virus; experiment: In vitro antiviral activity (virus ratings (VR)) determined by comparing CPE development in drug-treated cells (T) and Vesicular stomatitis virus control cells; format: functional
Vaccinia virus = experiment: In vitro antiviral activity (virus ratings (VR)) determined by comparing CPE development in drug-treated cells (T) and Vaccinia virus control cells; format: functional, Orthopoxvirus vaccinia
Human alphaherpesvirus 1 = experiment: In vitro antiviral activity (virus ratings (VR)) determined by comparing CPE development in drug-treated cells (T) and HSV-1 virus control cells; format: functional
Human respirovirus 3 [3] = experiment: In vitro antiviral activity (virus ratings (VR)) determined by comparing CPE development in drug-treated cells (T) and Parainfluenza type 3 virus control cells; format: functional
L1210 [4] = experiment: In vitro antitumor activity in the culture media (that produced 50% inhibition of the L1210 leukemia cell growth as compared to the untreated cells); format: functional; settings: Mus musculus, read-out: ID50 (the source's name)
Procedure, shortened: (§1)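 L1210 or P388 cells kept in RPMI-1640 with 10% heat-inactivated fetal calf serum and seeded in tubes at 5 × 10⁴ cells/mL. Grown with compound at 4-5 log doses for 48 h at 37 °C. Cells counted electronically, growth expressed as % of untreated control tubes, and the dose giving 50% growth inhibition (ID₅₀) determined.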

Human respirovirus 3 [5] = experiment: In vitro antiviral activity (virus ratings (VR)) determined by comparing CPE development in drug-treated cells (T) and Parainfluenza type 3 virus control cells.; format: functional
[6] = Toxic level was evaluated; None; format: ADME
P388 [7] = experiment: In vitro antitumor activity in the culture media (that produced 50% inhibition of the P388 leukemia cell growth as compared to the untreated cells); b=Inactive at 10E-4 M; format: functional, cell-based; settings: Mus musculus
Procedure, shortened: (§2)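 L1210 leukemia and P388 lymphoid neoplasm cells kept in RPMI-1640 with 10% heat-inactivated fetal calf serum. Seeded at 5 × 10⁴ cells/mL, then grown 48 h at 37 °C with compound at 4-5 log doses. Growth counted by Coulter counter and expressed as % of control tubes. ID50 is the dose giving 50% growth inhibition.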

L1210 [8] = experiment: In vitro antitumor activity in the culture media (that produced 50% inhibition of the L1210 leukemia cell growth as compared to the untreated cells); b=Inactive at 10E-4 M; format: functional, cell-based; settings: Mus musculus; procedure, shortened: as §2
P388 [9] = experiment: In vitro antitumor activity in the culture media (that produced 50% inhibition of the P388 leukemia cell growth as compared to the untreated cells); b=Inactive at 10E-4; format: functional, cell-based; settings: Mus musculus; procedure, shortened: as §2
L1210 [10] = experiment: In vitro antitumor activity in the culture media (that produced 50% inhibition of the L1210 leukemia cell growth as compared to the untreated cells); Inhibition at 10E-5; format: functional, Mus musculus
[11] = tested on: Vesicular stomatitis virus; experiment: In vitro antiviral activity (virus ratings (VR)) determined by comparing CPE development in drug-treated cells (T) and VSV virus control cells; format: functional
P388 [12] = experiment: In vitro antitumor activity in the culture media (that produced 50% inhibition of the P388 leukemia cell growth as compared to the untreated cells); format: functional; settings: Mus musculus, read-out: ID50 (the source's name); procedure, shortened: as §1
P388 [13] = experiment: In vitro antitumor activity in the culture media (that produced 50% inhibition of the P388 leukemia cell growth as compared to the untreated cells); Inhibition at 10E-5; format: functional, Mus musculus

Compound	Inhibition (P388 [1]) [%]	Virus rating [2]	Virus rating (Vaccinia virus)	Virus rating (Human alphaherpesvirus 1)	Virus rating (Human respirovirus 3 [3])	pIC50 (L1210 [4])	Virus rating (Human respirovirus 3 [5])	Toxic level [6]	ID50 (P388 [7])	ID50 (L1210 [8])	ID50 (P388 [9])	Inhibition (L1210 [10]) [%]	Virus rating [11]	pIC50 (P388 [12])	Inhibition (P388 [13]) [%]
Nc1cc2[nH]cnc2c(=O)[nH]1 [DEZAGUANINE]	39	1.55	1.55	1.4	0.98	4.21	–	–	–	–	–	–	–	–	–
NC(=O)c1ncn([C@@H]2O[C@H](CO)[C@@H](O)[C@H]2O)n1 [RIBAVIRIN]	–	0.8	1.2	0.6	–	–	1.3	Not Active	–	–	–	–	–	–	–
Nc1cc2ncn([C@H]3C[C@H](O)[C@@H](CO)O3)c2c(O)n1	–	1.06	1.42	0.8	0.92	–	–	Not Active	Inactive at 10^-4M	Inactive at 10^-4M	–	–	–	–	–
Nc1cc2c(ncn2[C@@H]2C[C@H](O)[C@@H](CO)O2)c(O)n1	–	0.8	1.65	1	–	–	0.7	Not Active	–	–	Inactive at 10^-4M	45	–	–	–
Nc1cc2c(ncn2C2O[C@H](CO)[C@@H](O)[C@H]2O)c(=O)n1N (some centres not stated)	–	–	1.25	0.25	–	–	0.3	–	Inactive at 10^-4M	Inactive at 10^-4M	–	–	0.45	–	–
NNc1cc2ncnc-2c(O)n1N	–	0	0.15	0.05	–	4.46	0.03	–	–	–	–	–	–	4.21	–
Nc1cc2c(ncn2[C@H]2C[C@H](O)[C@@H](CO)O2)c(O)n1	–	1.03	1.72	1.28	–	4.70	1.45	Not Active	–	–	–	–	–	4.38	–
Nc1cc2c(ncn2[C@@H]2O[C@H](CO)[C@@H](O)[C@H]2O)c(=O)[nH]1	–	1.5	1.5	1.4	–	4.74	1.18	–	–	–	–	–	–	4.80	–
Nc1cc2c(ncn2[C@@H]2O[C@@H]3COP(=O)(O)O[C@H]3[C@H]2O)c(O)n1	–	1	1.15	1.02	–	5.39	0.62	–	–	–	–	–	–	4.35	–
Nc1cc2ncn([C@@H]3C[C@H](O)[C@@H](CO)O3)c2c(O)n1	–	0.35	1.18	0.3	–	4.10	0.22	–	–	–	–	–	–	–	31
